From ChEMBL document CHEMBL1155465, “"Viologen" dendrimers as antiviral agents: the effect of charge number and distance” (J Med Chem, 2010)
Values after ≈ are worked out from the molar mass of the structure shown. Active and inactive are the calls of the source. No cut-off for these calls is given here.

Columns and labels:
[1] = tested on: Human immunodeficiency virus 1; assay: Antiviral activity against HIV1 3B infected in human MT4 cells after 5 days by MTT assay; assay type: functional, organism-based; details: Human immunodeficiency virus 1, 3B, MT4, 120 h
In short: (§1)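 MT-4 cells in RPMI 1640 with 10% heat-inactivated FCS, 2 mM L-glutamine, 0.1% bicarbonate and gentamicin, seeded at 6 × 10⁵ cells/mL final with virus or mock infection. Viability read by MTT after 5 days at 540 and 690 nm, using the median OD of three wells. CC50 is 50% loss of mock-infected OD540. EC50 is 50% inhibition of virus-induced CPE. SI = CC50/EC50. Mean ± SD of ≥2 experiments.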

[2] = tested on: Human immunodeficiency virus 2; assay: Antiviral activity against HIV2 ROD infected in human MT4 cells after 5 days by MTT assay; assay type: functional, organism-based; details: Human immunodeficiency virus 2, ISOLATE ROD, MT4, 120 h; in short: as §1
[3] = tested on: Simian immunodeficiency virus; assay: Antiviral activity against SIV MAC251 infected in human MT4 cells after 5 days by MTT assay; assay type: functional, organism-based; details: MAC251, MT4, 120 h; in short: as §1
[4] = Cytotoxicity against human MT4 cells after 5 days by MTT assay; assay type: cell-based; in short: as §1
[5] = Selectivity index, ratio of CC50 for human MT4 cells to EC50 for HIV1 3B; assay type: toxicity, cell-based; details: read-out: Ratio CC50/EC50; in short: as §1
[6] = tested on: Human immunodeficiency virus 1; assay: Antiviral activity against HIV1 3B infected in human PBMC assessed as inhibition of viral p24 antigen production by ELISA; assay type: functional, organism-based; details: Human immunodeficiency virus 1, 3B
In short: (§2)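 PBMCs infected with HIV-1 IIIB and cultured with a range of compound concentrations. EC50 is 50% inhibition of supernatant p24 core antigen (ELISA) relative to drug-free culture. CC50 is 50% reduction in cell viability. SI = CC50/EC50. Mean ± SD of ≥2 experiments.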

[7] = Cytotoxicity against human PBMC after 5 days by MTT assay; assay type: cell-based; in short: as §2
[8] = Selectivity index, ratio of CC50 for human PBMC to EC50 for HIV1 3B; in short: as §2
[9] = tested on: Human alphaherpesvirus 1; assay: Antiviral activity against HSV1 KOS infected in human E6SM cell assessed as inhibition of virus-induced cytopathicity; assay type: functional, organism-based; details: Human alphaherpesvirus 1, KOS
[10] = tested on: Human alphaherpesvirus 2; assay: Antiviral activity against HSV2 G infected in human E6SM cell assessed as inhibition of virus-induced cytopathicity; assay type: functional, organism-based; details: Human alphaherpesvirus 2, strain G
[11] = tested on: Vaccinia virus; assay: Antiviral activity against Vaccina virus infected in human E6SM cell assessed as inhibition of virus-induced cytopathicity; assay type: functional, organism-based; details: Orthopoxvirus vaccinia
[12] = tested on: Vesicular stomatitis virus; assay: Antiviral activity against VSV infected in human E6SM cell assessed as inhibition of virus-induced cytopathicity; assay type: functional, organism-based
[13] = tested on: Human alphaherpesvirus 1; assay: Antiviral activity against TK-deficient acyclovir-resistant HSV1 KOS infected in human E6SM cell assessed as inhibition of virus-induced cytopathicity; assay type: functional, organism-based; details: Human alphaherpesvirus 1, KOS
[14] = tested on: Vesicular stomatitis virus; assay: Antiviral activity against VSV infected in human HeLa cell assessed as inhibition of virus-induced cytopathicity; assay type: functional, organism-based
[15] = tested on: Respiratory syncytial virus; assay: Antiviral activity against RSV infected in human HeLa cell assessed as inhibition of virus-induced cytopathicity; assay type: functional, organism-based
[16] = Cytotoxicity against human E6SM cells by MTT assay; assay type: cell-based
[17] = Cytotoxicity against human HeLa cells by MTT assay; assay type: cell-based
[18] = tested on: Human respirovirus 3; assay: Antiviral activity against Parainfluenza virus 3 infected in african green monkey Vero cells assessed as inhibition of virus-induced cytopathicity; assay type: functional, organism-based; details: Human respirovirus 3, Vero
[19] = tested on: Reovirus sp.; assay: Antiviral activity against Reovirus infected in african green monkey Vero cells assessed as inhibition of virus-induced cytopathicity; assay type: functional, organism-based
[20] = tested on: Sindbis virus; assay: Antiviral activity against Sindbis virus infected in african green monkey Vero cells assessed as inhibition of virus-induced cytopathicity; assay type: functional, organism-based
[21] = tested on: Punta Toro virus; assay: Antiviral activity against Punta Toro virus infected in african green monkey Vero cells assessed as inhibition of virus-induced cytopathicity; assay type: functional, organism-based
[22] = Cytotoxicity against african green monkey Vero cells by MTT assay; assay type: cell-based; details: chlorocebus sabaeus
[23] = tested on: Human immunodeficiency virus; assay: Antiviral activity against HIV SO6141 infected in human MT4 cells after 5 days by MTT assay; assay type: functional, organism-based; details: Human immunodeficiency virus 1, SO6141, MT4, 120 h; in short: as §1
[24] = tested on: Human immunodeficiency virus 1; assay: Antiviral activity against HIV1 NL4-3 pseudotyped with VSV-G envelope infected in human C8166 cells assessed as inhibition of GFP expression after 48 hrs by flow cytometry; assay type: functional, organism-based
In short: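 VSV-G-pseudotyped (env-deficient) GFP-encoding NL4.3 taken from transfection supernatant at 60 h and clarified at 450g for 10 min. Used to infect 3 × 10⁴ C8166 cells (RPMI 1640, 10% FCS) with graded compound concentrations. GFP expression read by flow cytometry 48 h post-infection, with the no-compound infection control set as 100%.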

[25] = tested on: Human immunodeficiency virus 1; assay: Antiviral activity against HIV1 3B infected in human MT4 cells assessed as time-of-addition prolongation at 2 ug/ml after 31 hrs post infection by ELISA; assay type: functional
In short: (§3)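 Time-of-addition: MT-4 cells infected with HIV-1 IIIB at moi 0.5 for a 1 h adsorption, then plated at 45000 cells/well at 37 °C. Compound added at 0, 1, 2, 3, 4, 5, 6, 7, 8, 24 or 25 h post-infection. Supernatant p24 antigen measured by ELISA at 31 h post-infection.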

[26] = tested on: Human immunodeficiency virus 1; assay: Antiviral activity against HIV1 3B infected in human A72 Jurkat cells assessed as inhibition of GFP expression after 48 hrs by flow cytometry; assay type: functional, organism-based; details: Human immunodeficiency virus 1, 3B
In short: (§4)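 Acutely infected A72 Jurkat cells. EC50 (μg/mL) is the concentration giving 50% inhibition of GFP expression relative to drug-free infection. CC50 is 50% reduction in cell viability. SI = CC50/EC50. Mean ± SD of ≥2 experiments.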

[27] = tested on: Human immunodeficiency virus 2; assay: Antiviral activity against HIV2 ROD infected in human A72 Jurkat cells assessed as inhibition of GFP expression after 48 hrs by flow cytometry; assay type: functional, organism-based; details: Human immunodeficiency virus 2, ISOLATE ROD; in short: as §4
[28] = tested on: Human immunodeficiency virus 1; assay: Antiviral activity against HIV1 NL4-3 infected in human A72 Jurkat cells assessed as inhibition of GFP expression after 48 hrs by flow cytometry; assay type: functional, organism-based; details: Human immunodeficiency virus 1, NL4-3, Jurkat; in short: as §4
[29] = tested on: Human immunodeficiency virus; assay: Antiviral activity against AZT-resistant HIV infected in human A72 Jurkat cells assessed as inhibition of GFP expression after 48 hrs by flow cytometry; assay type: functional, organism-based; details: Human immunodeficiency virus 1, Jurkat; in short: as §4
[30] = tested on: Human immunodeficiency virus; assay: Antiviral activity against HIV S056 infected in human A72 Jurkat cells assessed as inhibition of GFP expression after 48 hrs by flow cytometry; assay type: functional, organism-based; details: Human immunodeficiency virus 1, S056, Jurkat; in short: as §4
[31] = tested on: Human immunodeficiency virus; assay: Antiviral activity against HIV S067 infected in human A72 Jurkat cells assessed as inhibition of GFP expression after 48 hrs by flow cytometry; assay type: functional, organism-based; details: Human immunodeficiency virus 1, S067, Jurkat; in short: as §4
[32] = tested on: Human immunodeficiency virus; assay: Antiviral activity against HIV S07 infected in human A72 Jurkat cells assessed as inhibition of GFP expression after 48 hrs by flow cytometry; assay type: functional, organism-based; details: Human immunodeficiency virus 1, S07, Jurkat; in short: as §4
[33] = Cytotoxicity against human Jurkat A72 cells by MTT assay; assay type: cell-based; in short: as §4
[34] = Selectivity index, ratio of CC50 for human Jurkat A72 cells to EC50 for HIV1 3B; assay type: toxicity, cell-based; in short: as §4
[35] = tested on: Human immunodeficiency virus 1; assay: Antiviral activity against HIV1 3B infected in human MT4 cells assessed as time-of-addition prolongation at 0.5 ug/ml after 31 hrs post infection by ELISA; assay type: functional; in short: as §3

Row | SMILES | EC50 [1] | EC50 [2] | EC50 [3] | CC50 at 120 h [4] | selectivity ratio [5] | EC50 [6] | CC50 at 120 h [7] | Ratio CC50/EC50 [8] | EC50 [9] | EC50 [10] | EC50 [11] | EC50 [12] | EC50 [13] | EC50 [14] | EC50 [15] | MCC [16] | MCC [17] | EC50 [18] | EC50 [19] | EC50 [20] | also measured
1 | CC[n+]1ccc(-c2cc[n+](Cc3cc(C[n+]4ccc(-c5cc[n+](CC)cc5)cc4)cc(-[n+]4ccc(-c5cc[n+](-c6cc(C[n+]7ccc(-c8cc[n+](CC)cc8)cc7)cc(C[n+]7ccc(-c8cc[n+](CC)cc8)cc7)c6)cc5)cc4)c3)cc2)cc1.F[P-](F)(F)(F)(F)F.F[P-](F)(F)(F)(F)F.F[P-](F)(F)(F)(F)F.F[P-](F)(F)(F)(F)F.F[P-](F)(F)(F)(F)F.F[P-](F)(F)(F)(F)F.F[P-](F)(F)(F)(F)F.F[P-](F)(F)(F)(F)F.F[P-](F)(F)(F)(F)F.F[P-](F)(F)(F)(F)F | 1.01 µM | > 49 µM | > 49 µM | > 49 µM | 48.5 | 0.79 µg/mL | 26.8 µg/mL | 34 | 6 µg/mL | 50 µg/mL | > 50 µg/mL | > 50 µg/mL | 30 µg/mL | > 50 µg/mL | 50 µg/mL | > 50 µg/mL | > 50 µg/mL | > 50 µg/mL | > 50 µg/mL | > 50 µg/mL | EC50 [21]: > 50 µg/mL; MCC [22]: > 50 µg/mL; EC50 [23]: > 49 µM
2 | c1cc(CN2CCCNCCNCCCNCC2)ccc1CN1CCCNCCNCCCNCC1 | – | – | – | – | – | – | – | – | – | – | – | – | – | – | – | – | – | – | – | – | inhibition [24]: inactive
3 | CC[n+]1ccc(-c2cc[n+](Cc3cc(C[n+]4ccc(-c5cc[n+](CC)cc5)cc4)cc(C[n+]4ccc(-c5cc[n+](Cc6cc(C[n+]7ccc(-c8cc[n+](Cc9cc(C[n+]%10ccc(-c%11cc[n+](CC)cc%11)cc%10)cc(C[n+]%10ccc(-c%11cc[n+](CC)cc%11)cc%10)c9)cc8)cc7)cc(-[n+]7ccc(-c8cc[n+](-c9cc(C[n+]%10ccc(-c%11cc[n+](Cc%12cc(C[n+]%13ccc(-c%14cc[n+](CC)cc%14)cc%13)cc(C[n+]%13ccc(-c%14cc[n+](CC)cc%14)cc%13)c%12)cc%11)cc%10)cc(C[n+]%10ccc(-c%11cc[n+](Cc%12cc(C[n+]%13ccc(-c%14cc[n+](CC)cc%14)cc%13)cc(C[n+]%13ccc(-c%14cc[n+](CC)cc%14)cc%13)c%12)cc%11)cc%10)c9)cc8)cc7)c6)cc5)cc4)c3)cc2)cc1.F[P-](F)(F)(F)(F)F.F[P-](F)(F)(F)(F)F.F[P-](F)(F)(F)(F)F.F[P-](F)(F)(F)(F)F.F[P-](F)(F)(F)(F)F.F[P-](F)(F)(F)(F)F.F[P-](F)(F)(F)(F)F.F[P-](F)(F)(F)(F)F.F[P-](F)(F)(F)(F)F.F[P-](F)(F)(F)(F)F.F[P-](F)(F)(F)(F)F.F[P-](F)(F)(F)(F)F.F[P-](F)(F)(F)(F)F.F[P-](F)(F)(F)(F)F.F[P-](F)(F)(F)(F)F.F[P-](F)(F)(F)(F)F.F[P-](F)(F)(F)(F)F.F[P-](F)(F)(F)(F)F.F[P-](F)(F)(F)(F)F.F[P-](F)(F)(F)(F)F.F[P-](F)(F)(F)(F)F.F[P-](F)(F)(F)(F)F.F[P-](F)(F)(F)(F)F.F[P-](F)(F)(F)(F)F.F[P-](F)(F)(F)(F)F.F[P-](F)(F)(F)(F)F | 1.4 µM | 9.82 µM | ≥ 0.49 µM | > 18.6 µM | 13.3 | > 0.52 µg/mL | 0.52 µg/mL | <1 | 6 µg/mL | 50 µg/mL | > 50 µg/mL | > 50 µg/mL | 30 µg/mL | > 50 µg/mL | 50 µg/mL | > 50 µg/mL | > 50 µg/mL | > 50 µg/mL | > 50 µg/mL | > 50 µg/mL | EC50 [21]: > 50 µg/mL; MCC [22]: > 50 µg/mL; EC50 [23]: 1.23 µM
4 | Cc1ccnc2c1NC(=O)c1cccnc1N2C1CC1 [NEVIRAPINE] | – | – | – | – | – | – | – | – | – | – | – | – | – | – | – | – | – | – | – | – | Time [25]: 10 h; EC50 [26]: 0.008 µg/mL (≈ 0.03 µM); EC50 [27]: > 2 µg/mL; EC50 [28]: 0.008 µg/mL (≈ 0.03 µM); EC50 [29]: 0.005 µg/mL (≈ 0.0188 µM); EC50 [30]: < 0.2 µg/mL; EC50 [31]: 0.016 µg/mL (≈ 0.0601 µM); EC50 [32]: 0.012 µg/mL (≈ 0.0451 µM); CC50 [33]: > 2 µg/mL; selectivity ratio [34]: > 250
5 | Cc1cn([C@H]2C[C@H](N=[N+]=[N-])[C@@H](CO)O2)c(=O)[nH]c1=O [ZIDOVUDINE] | – | – | – | – | – | – | – | – | – | – | – | – | – | – | – | – | – | – | – | – | Time [35]: 5 h
